In brackets after ≈: the same amount, converted by molar mass.
Experiments:
Trichomonas vaginalis [1] = test: Potency index, ratio of metronidazole MIC to compound MIC for metronidazole resistant Trichomonas vaginalis ATCC 50143; type: functional
Trichomonas vaginalis [2] = test: Antiparasitic activity against metronidazole resistant Trichomonas vaginalis ATCC 50143 after 48 hrs by trypan blue exclusion assay; type: functional; conditions: ATCC 50143, 48 h
In short: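 T. vaginalis trophozoites ([…]), log phase, grown in TYM with 10% FCS, vitamin mix and penicillin/streptomycin at 37 °C. Test agents from DMSO stocks serially diluted in TYM; DMSO/TYM vehicle controls. Anaerobic incubation at 37 °C with microscopic viability checks from 3 to 48 h by trypan blue exclusion. MIC is the lowest concentration killing all cells by 48 h. Repeated three times.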

[3] = Selectivity index, ratio of IC50 for human HeLa cells to MIC for metronidazole resistant Trichomonas vaginalis ATCC 50143; type: toxicity, cell-based; conditions: read-out: Selectivity Index
In short: (§1)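 SI is HeLa IC50 divided by parasite MIC. HeLa cells seeded at 2 × 10⁴/well in triplicate in DMEM with 10% FCS, 24 h at 37 °C in 5% CO2. Medium then replaced with compound dilutions (0.05% DMSO controls) for 24 h. Viability by MTT read at OD540; IC50 is the concentration killing 50% of cells. MIC from 48 h trypan blue parasite killing in TYM.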

[4] = Selectivity index, ratio of IC50 for human HeLa cells to MIC for metronidazole sensitive Trichomonas vaginalis ATCC 33592; type: toxicity, cell-based; conditions: read-out: Selectivity Index; in short: as §1
[5] = Cytotoxicity against human HeLa cells after 24 hrs by MTT assay; type: toxicity, cell-based
In short: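 HeLa cells seeded at 2 × 10⁴ per well in DMEM with 10% FCS, in triplicate, and held 24 h at 37 °C in 5% CO₂. Exposed to compound dilutions for 24 h; controls received 0.05% DMSO. MTT in PBS pH 7.4 added, formazan dissolved in DMSO, OD540 read. IC50 taken as the concentration killing 50% of cells.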

Trichomonas vaginalis [6] = test: Antiparasitic activity against metronidazole sensitive Trichomonas vaginalis ATCC 33592 after 48 hrs by trypan blue exclusion assay; type: functional; conditions: ATCC 33592, 48 h
Trichomonas vaginalis [7] = test: Potency index, ratio of metronidazole MIC to compound MIC for metronidazole sensitive Trichomonas vaginalis ATCC 33592; type: functional

| SMILES | Ratio (Trichomonas vaginalis [1]) | MIC (Trichomonas vaginalis [2]) [µM] | selectivity ratio [3] | selectivity ratio [4] | IC50 at 24 h [5] [mM] | MIC (Trichomonas vaginalis [6]) [µM] | Ratio (Trichomonas vaginalis [7]) |
| --- | --- | --- | --- | --- | --- | --- | --- |
| Cc1ncc([N+](=O)[O-])n1CC(O)CSC(=S)N1CCCCCC1 (racemic) | 2.5 - 12.6 | 69.8 (≈ 25 µg/mL) | 6 | 11 | 0.411 | 34.9 (≈ 12.5 µg/mL) |  |
| Cc1ncc([N+](=O)[O-])n1CC(O)CSC(=S)N1CCC(Cc2ccccc2)CC1 (racemic) | 2.5 - 12.6 | 28.8 (≈ 12.5 µg/mL) | 45 | 91 | 1.32 | 14.4 (≈ 6.26 µg/mL) | <=2.4 |
| CCOC(=O)N1CCN(CC(O)Cn2c([N+](=O)[O-])cnc2C)CC1 (racemic) | <=12.7 | 91.6 (≈ 31.3 µg/mL) | 40 | 160 | 3.67 | 22.9 (≈ 7.82 µg/mL) |  |
| Cc1ncc([N+](=O)[O-])n1CC(O)CN1CCCC(C)C1 (racemic) | <=12.7 | 88.7 (≈ 25 µg/mL) | > 56 | > 227 | > 5 | 22.2 (≈ 6.26 µg/mL) |  |
| Cc1ncc([N+](=O)[O-])n1CC(O)CN1CCCCC1 (racemic) | <=12.7 | 187 (≈ 50.1 µg/mL) | > 26 | > 217 | > 5 | 23.3 (≈ 6.26 µg/mL) |  |
| Cc1ncc([N+](=O)[O-])n1CC(O)CN1CCC(Cc2ccccc2)CC1 (racemic) | <=12.7 | 140 (≈ 50.1 µg/mL) | 10 | 40 | 1.43 | 34.9 (≈ 12.5 µg/mL) |  |
| Cc1ncc([N+](=O)[O-])n1CC(O)CN1CCN(c2ccccc2)CC1 (racemic) | <=12.7 | 181 (≈ 62.6 µg/mL) | > 27 | > 220 | > 5 | 22.6 (≈ 7.82 µg/mL) |  |
| Cc1ncc([N+](=O)[O-])n1CC(O)Cn1cnc([N+](=O)[O-])c1 (racemic) | <=12.7 | 106 (≈ 31.3 µg/mL) | > 47 | > 192 | > 5 | 26.4 (≈ 7.81 µg/mL) |  |
| Cc1ncc([N+](=O)[O-])n1CC(O)CN1CCN(c2ccccc2F)CC1 (racemic) | <=12.7 | 344 (≈ 125 µg/mL) | > 14 | > 116 | > 5 | 43 (≈ 15.6 µg/mL) |  |
| Cc1ncc([N+](=O)[O-])n1CC(O)Cn1nnc2ccccc21 (racemic) | <=12.7 | 41.4 (≈ 12.5 µg/mL) | 103 | 169 | 4.24 | 25.9 (≈ 7.82 µg/mL) |  |
| Cc1nc([N+](=O)[O-])cn1CC(O)Cn1c([N+](=O)[O-])cnc1C (racemic) | <=12.7 | 101 (≈ 31.3 µg/mL) | 43 | 86 | 4.35 | 50.4 (≈ 15.6 µg/mL) |  |
| Cc1ncc([N+](=O)[O-])n1CC(O)CN1CCC(C)CC1 (racemic) | <=12.7 | 177 (≈ 50.1 µg/mL) | > 28 | > 113 | > 5 | 44.3 (≈ 12.5 µg/mL) |  |
| Cc1ncc([N+](=O)[O-])n1CC(O)CN1CCCC1 (racemic) | <=12.7 | 197 (≈ 50.1 µg/mL) | > 25 | > 102 | > 5 | 49.2 (≈ 12.5 µg/mL) |  |
| Cc1ncc([N+](=O)[O-])n1CC(O)CSC(=S)N1CCOCC1 (racemic) | 2.5 - 12.6 | 144 (≈ 50.1 µg/mL) | 31 | 125 | 4.52 | 36.1 (≈ 12.5 µg/mL) |  |
| COc1ccccc1N1CCN(CC(O)Cn2c([N+](=O)[O-])cnc2C)CC1 (racemic) | <=12.7 | 133 (≈ 50.1 µg/mL) | 33 | 131 | 4.39 | 33.3 (≈ 12.5 µg/mL) |  |
| Cc1ncc([N+](=O)[O-])n1CC(O)CSC(=S)N1CCCC1 (racemic) | 2.5 - 12.6 | 152 (≈ 50.1 µg/mL) | 9 | 35 | 1.34 | 37.9 (≈ 12.5 µg/mL) |  |
| Cc1ncc([N+](=O)[O-])n1CC(O)Cn1nccn1 (racemic) | <=12.7 | 49.6 (≈ 12.5 µg/mL) | > 102 | > 161 | > 5 | 31 (≈ 7.82 µg/mL) |  |
| Cc1ncc([N+](=O)[O-])n1CC(O)Cn1cncn1 (racemic) | <=12.7 | 99.2 (≈ 25 µg/mL) | 50 | 160 | 4.97 | 31 (≈ 7.82 µg/mL) |  |

| SMILES | Ratio (Trichomonas vaginalis [1]) | MIC (Trichomonas vaginalis [2]) [µM] | selectivity ratio [3] | selectivity ratio [4] | IC50 at 24 h [5] [mM] | MIC (Trichomonas vaginalis [6]) [µM] | Ratio (Trichomonas vaginalis [7]) |
| --- | --- | --- | --- | --- | --- | --- | --- |
| Cc1nc([N+](=O)[O-])cn1CC(O)CSC(=S)N1CCN(c2ccccc2)CC1 (racemic) | <=12.7 | 297 (≈ 125 µg/mL) | > 16 | > 227 | > 5 | 22.7 (≈ 9.56 µg/mL) |  |
| Cc1ncc([N+](=O)[O-])n1CC(O)CN1CCCCCC1 (racemic) | <=12.7 | 44.3 (≈ 12.5 µg/mL) | > 113 | > 227 | > 5 | 22.2 (≈ 6.26 µg/mL) |  |
| Cc1ncc([N+](=O)[O-])n1CC(O)CN1CCN(c2cccc(Cl)c2)CC1 (racemic) | <=12.7 | 330 (≈ 125 µg/mL) | 4 | 10 | 1.44 | 132 (≈ 50.1 µg/mL) |  |
| Cc1ncc([N+](=O)[O-])n1CC(O)CSC(=S)N1CCCCC1 (racemic) | 2.5 - 12.6 | 145 (≈ 50.1 µg/mL) | 9 | 19 | 1.4 | 72.7 (≈ 25 µg/mL) |  |
| Cc1ncc([N+](=O)[O-])n1CC(O)CSC(=S)N1CCCC(C)C1 (racemic) | 2.5 - 12.6 | 69.8 (≈ 25 µg/mL) | 8 | 35 | 0.609 | 17.4 (≈ 6.26 µg/mL) | <=2.4 |
| Cc1ncc([N+](=O)[O-])n1CC(O)CN1CCN(c2ccco2)CC1 (racemic) | <=12.7 | 172 (≈ 57.7 µg/mL) | 20 | 163 | 3.52 | 21.5 (≈ 7.21 µg/mL) |  |
| Cc1ncc([N+](=O)[O-])n1CC(O)CSC(=S)N1CCN(c2ccccc2F)CC1 (racemic) | <=12.7 | 56.9 (≈ 25 µg/mL) | 56 | 227 | 3.24 | 14.2 (≈ 6.25 µg/mL) | <=2.4 |
| Cc1ncc([N+](=O)[O-])n1CC(O)CSC(=S)N(C)C (racemic) | <=12.7 | 82.2 (≈ 25 µg/mL) | > 61 | > 243 | > 5 | 20.6 (≈ 6.26 µg/mL) |  |
| Cc1ncc([N+](=O)[O-])n1CC(O)CN1CCN(c2ncccn2)CC1 (racemic) | <=12.7 | 90 (≈ 31.3 µg/mL) | 43 | 174 | 3.93 | 22.5 (≈ 7.82 µg/mL) |  |
| Cc1ncc([N+](=O)[O-])n1CC(O)CSC(=S)N1CCC(C)CC1 (racemic) | 2.5 - 12.6 | 69.8 (≈ 25 µg/mL) | 26 | 104 | 1.82 | 17.4 (≈ 6.26 µg/mL) | <=2.4 |
| CCOC(=O)N1CCN(C(=S)SCC(O)Cn2c([N+](=O)[O-])cnc2C)CC1 (racemic) | <=12.7 | 60 (≈ 25 µg/mL) | 26 | 107 | 1.61 | 15 (≈ 6.25 µg/mL) | <=2.4 |
| Cc1ncc([N+](=O)[O-])n1CC(O)CN1C(C)CCCC1C (racemic) | <=12.7 | 84.5 (≈ 25 µg/mL) | > 59 | > 119 | > 5 | 42.2 (≈ 12.5 µg/mL) |  |
| CCN(CC)C(=S)SCC(O)Cn1c([N+](=O)[O-])cnc1C (racemic) | <=12.7 | 75.3 (≈ 25 µg/mL) | 32 | 65 | 2.46 | 37.6 (≈ 12.5 µg/mL) |  |
| Cc1ncc([N+](=O)[O-])n1CC(O)CSC(=S)N1CCN(c2cccc(Cl)c2)CC1 (racemic) | <=12.7 | 68.7 (≈ 31.3 µg/mL) | 15 | 62 | 1.08 | 17.2 (≈ 7.82 µg/mL) | <=2.4 |
| Cc1ncc([N+](=O)[O-])n1CC(O)CSC(=S)N1CCN(c2cccc(Cl)c2Cl)CC1 (racemic) | <=12.7 | 128 (≈ 62.7 µg/mL) | 7 | 62 | 1 | 16 (≈ 7.83 µg/mL) | <=2.4 |
| Cc1ncc([N+](=O)[O-])n1CC(O)Cn1cnc2ccccc21 (racemic) | <=12.7 | 83 (≈ 25 µg/mL) | 54 | 181 | 4.53 | 25.9 (≈ 7.82 µg/mL) |  |
| Cc1ncc([N+](=O)[O-])n1CC(O)CN1CCOCC1 (racemic) [MORINIDAZOLE] | <=12.7 | 92.6 (≈ 25 µg/mL) | > 54 | > 108 | > 5 | 46.3 (≈ 12.5 µg/mL) |  |
